# Screens from PubChem BioAssay.
# Shown are actives, neighbours in structure and some others; about 3.7% of the full set was active somewhere.
# KCNK9 inh: blocks the human KCNK9 two-pore domain potassium channel. HEK293 KCNK9, FluxOR thallium flux fluorescence; active compounds read low. B-score at 10 µM. 310,000 tested, 1.2% active;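 active means ratio B-score over 3 SD below the library mean, with starting fluorescence within 5 SD of its mean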;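 further: negative B-score means less thallium flux so channel inhibition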
# KCNQ1 inh: inhibitors of human KCNQ1 potassium channel; B-score at 10 µM; CHO-K1 KCNQ1, FluxOR thallium flux fluorescence; active compounds read high; 310,000 tested, 1.3% active; AID 2642;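 active means compounds whose thallium flux B-score, printed positive for inhibition, exceeds three library SD while starting fluorescence stays within three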;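 further: channel opened by potassium depolarization with thallium stimulus after 20 min compound exposure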
# KCNK3 block: human KCNK3 channel inhibition, primary screen. CHO-KCNK3 thallium flux, FluxOR fluorescence; active compounds read low. B-score at 10 µM. 340,000 tested, 0.84% active. AID 602410;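 active means B-score under library mean minus 4 SD, starting fluorescence ratio at most library mean plus 5 SD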;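 further: more negative B-score means stronger inhibition of thallium flux through KCNK3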
# Target sequence (O14649 whole entry, looked up): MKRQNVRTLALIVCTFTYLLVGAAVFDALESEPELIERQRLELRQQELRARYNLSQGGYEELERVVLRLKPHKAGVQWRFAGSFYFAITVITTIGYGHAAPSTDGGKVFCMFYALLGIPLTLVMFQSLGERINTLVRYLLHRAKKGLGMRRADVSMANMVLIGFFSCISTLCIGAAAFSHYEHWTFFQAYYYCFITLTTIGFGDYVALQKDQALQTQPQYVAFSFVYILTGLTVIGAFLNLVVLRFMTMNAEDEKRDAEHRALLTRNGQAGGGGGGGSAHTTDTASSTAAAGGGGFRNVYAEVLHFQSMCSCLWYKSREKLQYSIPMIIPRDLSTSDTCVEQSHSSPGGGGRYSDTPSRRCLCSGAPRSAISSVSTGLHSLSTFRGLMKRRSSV
# hERG protect: shields human hERG channel from block by proarrhythmic agents; CHO-hERG, FluxOR thallium flux, dofetilide IC70 present; Q12809; activation (rescue from dofetilide block), less the hit threshold, % at 10 µM; 310,000 tested, 0.51% active;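 active means activation above the mean of controls blocked by dofetilide plus 5 SD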;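 further: thallium influx through hERG after potassium depolarization seen as dye fluorescence rise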
# KCNQ1 act: potentiators or activators of human KCNQ1 potassium channel; P51787; CHO-K1 KCNQ1, thallium flux FluxOR fluorescence; active compounds read high; B-score at 10 µM; 310,000 tested, 0.35% active;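 active means fluorescence ratio B-score, a plate-corrected score, at least three library SD, with initial intensity B-score within 5 SD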
#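 Doses: Single concentration per compound, DMSO matched to controls | Test system: KCNQ1-transfected CHO-K1 cells | Timing: 90 min dye loading and 20 min compound exposure, both at room temperature | Measured by: Kinetic FluxOR thallium fluorescence, 10-s 1-Hz baseline, 110-s post-stimulus read | Medium: Assay buffer with matched DMSO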
# Kir21 block: inhibitors of mouse Kir2.1 inward-rectifier potassium channel; P35561; HEK293-Kir2.1, FluxOR thallium flux fluorescence; active compounds read low; B-score at 10 µM; 310,000 tested, 0.85% active; AID 1672;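 active means fluorescence ratio B-score at or below minus 3 SD of library scores, with starting-brightness B-score within 2 SD, cut at about -4.2 in these data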;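 further: channel flux triggered by added potassium and thallium sulfate stimulus; B-score of peak minus minimum fluorescence over baseline after thallium stimulus; more negative B-score means stronger Kir2.1 block with less thallium influx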
# KCNK9 inh conf: confirmation of human KCNK9 potassium channel inhibitors. shares compounds with KCNK9 inh. HEK293 KCNK9 cells, FluxOR thallium flux fluorescence. inhibition, % at 10 µM. 4,900 tested, 43% active;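 active means thallium signal inhibited by more than 5 SD of the compound-free buffer control wells, on both duplicate plates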;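 further: 0% = assay buffer control wells without compound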
# Kir2-1 spec: selectivity of KCNK9 modulators against mouse Kir2.1. shares compounds with KCNK9 inh. Kir2.1 cells, FluxOR thallium flux fluorescence. inhibition, % at 10 µM. 4,900 tested, 4% active;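 active means thallium signal drop more than 5 SD beyond the mean of the no-compound control wells, seen in both duplicate plates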;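 further: signal is fluorescence rise after thallium addition divided by baseline fluorescence; plate controls were assay buffer only for no effect and full block by chlorpromazine control for full effect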
# KCNK9 uninduced: second check of KCNK9 modulator effects in non-induced HEK293 cells; shares compounds with KCNK9 inh; FluxOR thallium flux; inhibition, % at 10 µM; 4,900 tested, 40% active;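 active means thallium signal drop beyond 5 SD of the untreated control mean, on both duplicate plates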;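 further: plate controls were buffer only IC0 wells for no effect and SID17386958 at its maximal inhibitory level for full effect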
# The depositor's hits bear a star; i = inactive; . = no result shown; ! = not confirmed by another sample.
SMILES,KCNK9 inh,KCNQ1 inh,KCNK3 block,hERG protect,KCNQ1 act,Kir21 block,KCNK9 inh conf,Kir2-1 spec,KCNK9 uninduced
COc1cccc(OC)c1NC(=O)CN1CCN(C)CC1,i,i,i,-5,i,-1.1,.,.,.
COc1ccc(N(C(=O)Cn2nnc(-c3ccccc3F)n2)C(C(=O)NCC2CCCO2)c2ccc(Cl)cc2)cc1 (stereo not given),i,i,i,-4,i,-0.1,.,.,.
CCCc1nc(SCC(=O)N2c3ccccc3CC2C)c2c(C)c(C)sc2n1 (stereo not given),i,i,i,-7,i,-0.37,i,i,i
Cc1ccc(Cl)cc1NC1=C/C(=N\S(=O)(=O)c2cccs2)c2ccccc2C1=O,-8.3*,i,-10*!,-2,i,0.68,26%*,i,i
O=C(COc1ccc(Cl)cc1Cl)OCC(=O)N1CCCc2ccccc21,i,i,i,-2,i,0.97,.,.,.
CC1=NCCN1S(=O)(=O)c1c(C(C)C)cc(C(C)C)cc1C(C)C,-8.3*,i,i,-10,i,-0.47,i,i,i
COc1ccc(S(=O)(=O)N2CCC(C(=O)NCCc3c[nH]c4ccccc34)CC2)cc1,i,i,i,-9,i,1.6,.,.,.
Cc1ccc(-c2noc(CSc3nnc(CCc4ccccc4)n3-c3ccccc3)n2)cc1,-10*,i,i,-10,i,-2.3,i,i,36%*
CC(C)Oc1cccc(C(=O)C2CCCN(C(=O)c3noc4c3CCCC4)C2)c1 (stereo not given),i,i,i,-6,i,-0.14,i,i,i
Cc1cccc(C(=O)NN2C(=O)C3C(c4ccccc4)C=CC(c4ccccc4)C3C2=O)c1 (stereo not given),-13*,i,i,1,i,0.29,41%*,i,i
CC(C)c1ccc(C(=O)N(c2ccccn2)C(C)c2ccco2)cc1 (stereo not given),i,i,i,-7,i,-0.39,.,.,.
O=C(O)c1cccc(-n2sc3ccccc3c2=O)c1,.,.,i,.,.,.,.,.,.
CCn1cc(CCCC(=O)NCc2cccc(OC)c2)c2ccccc21,i,i,i,-6,i,-2.8,i,i,i
Cc1onc(-c2ccccc2Cl)c1C(=O)NC(=S)Nc1ccccc1F,i,i,i,1,i,-0.91,.,.,.
Cc1cccc(NCN2C(=O)c3ccncc3C2=O)n1,i,i,i,-6,i,-0.41,i,i,i
Cc1ccc2oc(=O)c3cc(C(=O)N4CCN(C(=O)c5ccco5)CC4)sc3c2c1,i,i,.,-10,i,0.02,.,.,.
Cc1ccccc1Nc1ncnc2c1cnn2-c1ccccc1,-9.5*,i,i,-11,i,-0.67,i,i,i
COc1cc(O)c(CC=C(C)C)c(O)c1C(=O)CCc1ccc(O)cc1,-14*,i,i,-15,i,1.6,32%*,i,34%*
Cc1ccccc1CSCCNC(=O)CCSc1ccccc1,i,i,i,-20,i,-3.1,i,i,i
COc1ccc(C(=O)Nc2cc(OCc3ccccc3)c(Cl)cc2Cl)cc1,-16*,i,i,-16,i,0.34,58%*,i,i
CCOc1ccc(Cc2c(Cl)nc(SC)nc2OC)cc1,i,i,i,-13,i,1.8,i,i,26%*
Cc1sc2nc(-c3cccnc3)nc(Cl)c2c1-c1ccccc1,i,i,i,-7,i,0.49,i,i,i
CCN(CC)c1ccc(/C=N/N2CCN(Cc3ccccc3Cl)CC2)cc1,i,6*,i,-9,i,-0.71,i,i,i
COc1cc(/C=C2\C(=N)N3N=CSC3=NC2=O)ccc1OS(=O)(=O)c1ccccc1,i,i,i,-30,i,-2.3,.,.,.
O=C(Nc1cccc(-c2nc3ccccc3s2)c1)c1cccs1,-10*,i,i,-15,i,1,49%*,i,26%*
SMILES,KCNK9 inh,KCNQ1 inh,KCNK3 block,hERG protect,KCNQ1 act,Kir21 block,KCNK9 inh conf,Kir2-1 spec,KCNK9 uninduced
CC(=O)Nc1nc(=O)c2ccccc2s1,i,i,i,0,i,-1.8,.,.,.
Cc1cc(C)c2nc(NNC(=O)c3ccc(S(=O)(=O)N4CC(C)CC(C)C4)cc3)sc2c1 (stereo not given),i,i,i,-12,i,-1.4,i,i,i
C/C(=N\Nc1nc(C(C)(C)C)cs1)c1ccccc1,i,i,i,-6,i,-0.89,i,i,i
CCN(CC(=O)Nc1ccccc1OC)CC(=O)Nc1ccccc1-c1ccccc1,i,i,i,-6,i,0.19,.,.,.
CC1CN(C(=O)Cn2c(=O)oc3ccccc32)CC(C)O1 (stereo not given),i,i,i,0,i,-0.88,.,.,.
Cc1cc(C)n(-c2nc(NCCC(C)C)c3c4c(sc3n2)COC(C)(C)C4)n1,-12*,i,i,-13,i,1.6,58%*,i,32%*
CCCn1c(C)cc(C(=O)COC(=O)c2ccc(Cl)c(S(=O)(=O)N3CCCC3)c2)c1C,-18*,i,i,-2,i,-1.6,65%*,i,i
O=C(Cc1ccccc1)Nc1ccc(NC(=O)c2cccc(Cl)c2)cc1,i,i,i,-2,i,1.6,.,.,.
COc1cc(CN(C)CC2CCCN(CCc3ccccc3F)C2)cc(Cl)c1OC (stereo not given),i,i,i,-4,i,-4.9*,i,i,i
COc1ccc(CCNc2oc(Cc3cccc4ccccc34)nc2C#N)cc1OC,-8.2*,i,i,-2,i,-2.5,40%*,37%*,27%*
CCCC[C@H]1COCCS(=O)(=O)N1Cc1ccc(Br)cc1,-8.3*,i,i,-6,i,-3.1,37%*,i,42%*
CCOc1ccc(S(=O)(=O)N2CCN(Cc3ccc4c(c3)OCO4)CC2)cc1Cl,i,i,i,-5,i,-0.09,i,i,i
COc1ccc(C)cc1S(=O)(=O)NCC(c1ccco1)N1CCc2ccccc2C1 (stereo not given),i,i,i,-9,i,-2.1,.,.,.
CCOC(=O)N1CCN(C(=O)c2c[nH]c3ccc(S(=O)(=O)N(C)c4cccc(C)c4)cc3c2=O)CC1,i,i,i,-4,i,1,.,.,.
